Published values collected from several papers.
Each line is one published result; the experiments were not run side by side.
PPARA: Peroxisome proliferator-activated receptor alpha (PPARA, Homo sapiens, UniProt Q07869)
Tumor necrosis factor receptor superfamily member 9: Tumor necrosis factor receptor superfamily member 9 (Homo sapiens, UniProt Q07011)
gag-pol integrase: Gag-Pol polyprotein, integrase (gag-pol, Human immunodeficiency virus 1, UniProt P12497)
CYP2D6: Cytochrome P450 2D6 (CYP2D6, Homo sapiens, UniProt P10635)
ADRA1B: Alpha-1B adrenergic receptor (ADRA1B, Homo sapiens, UniProt P35368)

O=S(=O)(O)C(F)(F)C(F)(F)OC(F)(C(F)(F)F)C(F)(F)OC(F)C(F)(F)F (stereo not drawn) gave an EC50 of 24000 nM (PPARA; reporter gene, agonist, luciferase).
CCCC[C@@H]1NC(=O)[C@H](Cc2ccc(O)cc2)NC(=O)[C@@H]2CCCN2C(=O)[C@H](CC(=O)O)NC(=O)[C@H](C)NC(=O)[C@H](Cc2ccccc2)NC(=O)[C@@H]2CSCCC(=O)N3CN(CN(C3)C(=O)CCSC[C@@H](C(=O)N[C@@H](C)C(N)=O)NC1=O)C(=O)CCSC[C@H](NC(C)=O)C(=O)N[C@@H](CC(C)(C)C)C(=O)N1CCC[C@H]1C(=O)N[C@@H](CCC(=O)O)C(=O)N[C@H](CCCCNC(=O)CCc1cn(CCOCCOCCOCCOCCOCCC(=O)NCCCC[C@H]3NC(=O)[C@H](Cc4cccc5ccccc45)NC(=O)[C@@H]4CCCN4C(=O)CCSCCC(=O)N4CN5CN(C4)C(=O)CCSC[C@H](NC3=O)C(=O)N[C@@H](CCSC)C(=O)N[C@@H](CCCCNC(=N)N)C(=O)N[C@@H](CC(=O)O)C(=O)N[C@@H](Cc3c[nH]c4ccccc34)C(=O)N[C@@H](CO)C(=O)N[C@@H]([C@@H](C)O)C(=O)N3CCC[C@H]3C(=O)N3C[C@H](O)C[C@H]3C(=O)N[C@@H](Cc3c[nH]c4ccccc34)C(=O)N[C@H](C(N)=O)CSCCC5=O)nn1)C(=O)N1CCC[C@H]1C(=O)N[C@@H](Cc1ccc(O)cc1)C(=O)N2 gave a Kd of 3.2 nM (Tumor necrosis factor receptor superfamily member 9; binding, SPR).
c1ccc(-c2c[nH]c3ncnc(N4CCOCC4)c23)cc1 has an IC50 of 35 nM (Serine/threonine-protein kinase 4 (STK4, Homo sapiens, UniProt Q13043); enzyme activity, inhibitor, ADP detection).
The Ki of CC(=O)N[C@@H](CC(C)C)C(=O)N[C@@H](CC(C)C)C(=O)N[C@@H](CC(C)C)C(=O)N[C@@H](CCCN=C(N)N)C(=O)N[C@H](C(=O)N[C@@H](CCCCN)C(=O)N[C@@H](CCCN=C(N)N)C(N)=O)C(C)C is reported as 1520 nM (Proprotein convertase subtilisin/kexin type 7 (Homo sapiens, UniProt Q16549); enzyme activity, inhibitor).
CC(c1ccccc1)n1cc(-c2ncccn2)c(=O)[nH]c1=O (stereo not drawn) gave a Kd of 2510 nM (Hepatocyte growth factor receptor (MET, Homo sapiens, UniProt P08581); binding).
With O=C(O)[C@H](Cc1ccccc1)NC(=O)C1(c2ccccc2)CCN(Cc2ccccc2)CC1 the IC50 was 194000 nM (gag-pol integrase; enzyme activity, inhibitor, TR-FRET).
CCCC[C@@H]1NC(=O)[C@H](Cc2ccc(O)cc2)NC(=O)[C@@H]2CCCN2C(=O)[C@H](CC(=O)O)NC(=O)[C@H](C)NC(=O)[C@H](Cc2ccccc2)NC(=O)[C@@H]2CSCCC(=O)N3CN(CN(C3)C(=O)CCSC[C@@H](C(=O)N[C@@H](C)C(N)=O)NC1=O)C(=O)CCSC[C@H](NC(C)=O)C(=O)N[C@@H](CC(C)(C)C)C(=O)N1CCC[C@H]1C(=O)N[C@@H](CCC(=O)O)C(=O)N[C@H](CCCCNC(=O)CCc1cn(CCOCCOCCOCCOCCOCCC(=O)NCCCC[C@H]3NC(=O)[C@H](Cc4cccc5ccccc45)NC(=O)[C@@H]4CCCN4C(=O)[C@@H](NC(C)=O)CSCCC(=O)N4CN5CN(C4)C(=O)CCSC[C@H](NC3=O)C(=O)N[C@@H](CCSC)C(=O)N[C@@H](CCCCNC(=N)N)C(=O)N[C@@H](Cc3c[nH]cn3)C(=O)N[C@@H](Cc3c[nH]c4ccccc34)C(=O)N[C@@H](CO)C(=O)N[C@@H]([C@@H](C)O)C(=O)N3CCC[C@H]3C(=O)N3C[C@H](O)C[C@H]3C(=O)N[C@@H](Cc3c[nH]c4ccccc34)C(=O)N[C@H](C(N)=O)CSCCC5=O)nn1)C(=O)N1CCC[C@H]1C(=O)N[C@@H](Cc1ccc(O)cc1)C(=O)N2 gave a Kd of 3.2 nM (Tumor necrosis factor receptor superfamily member 9; binding, SPR).
The IC50 of Cc1c(Cc2ccc(C(F)(F)F)nc2)c[nH]c1C(=O)NC(C)c1cnn(C)c1 (stereo not drawn) is reported as 12700 nM (CYP2D6; enzyme activity, inhibitor; human, liver microsomes).
With O=C(O)[C@H](Cc1ccc2ccccc2c1)NC(=O)C1(c2ccc(F)cc2)CCN(CCC(F)(F)F)CC1 the IC50 was 206000 nM (gag-pol integrase; enzyme activity, inhibitor, TR-FRET).
The Ki of [Cd+2] is reported as 5220 nM (Protein phosphatase 1A (PPM1A, Homo sapiens, UniProt P35813, D239A); enzyme activity, inhibitor, absorbance; pH 8).
Cc1c(Cc2ccc(C(F)(F)F)nc2)c[nH]c1C(=O)NC(C)c1cn[nH]c1 (stereo not drawn) gave an IC50 of 750 nM (CYP2D6; enzyme activity, inhibitor; human, liver microsomes).
With c1ccc(-c2ncc(CN3CCN(c4ncccn4)CC3)[nH]2)cc1 the Ki was 817 nM (D(2) dopamine receptor (Drd2, Rattus norvegicus, UniProt P61169); ligand displacement, radioligand; cell membranes).
O=C(O)[C@H](Cc1ccc2ccccc2c1)NC(=O)C1(c2ccc(-c3ccccc3)cc2)CCN(CCC(F)(F)F)CC1 has an IC50 of 93500 nM (gag-pol integrase; enzyme activity, inhibitor, TR-FRET).
With Cc1cc(SCc2sc(-c3ccc(C(F)(F)F)c(F)c3)nc2C)ccc1OCC(=O)O the EC50 was 1300 nM (PPARA; reporter gene, agonist, luciferase).
CC[C@H](C)[C@H](NC(=O)[C@H](CCCNC(=N)N)NC(=O)[C@H](CC(C)C)NC(=O)[C@@H](N)Cc1ccccc1)C(=O)N[C@@H](CCCNC(=N)N)C(=O)N1CCC[C@H]1C(=O)N[C@@H](CCCCN)C(=O)O gave a Ki of 6900 nM (ADRA1B; cell-free assay, radioligand).
With CCCC[C@@H]1NC(=O)[C@H](Cc2ccc(O)cc2)NC(=O)[C@@H]2CCCN2C(=O)[C@H](CC(=O)O)NC(=O)[C@H](C)NC(=O)[C@H](Cc2ccccc2)NC(=O)[C@@H]2CSCCC(=O)N3CN(CN(C3)C(=O)CCSC[C@@H](C(=O)N[C@@H](C)C(N)=O)NC1=O)C(=O)CCSC[C@H](NC(C)=O)C(=O)N[C@@H](CC(C)(C)C)C(=O)N1CCC[C@H]1C(=O)N[C@@H](CCC(=O)O)C(=O)N[C@H](CCCCNC(=O)CCc1cn(CCOCCOCCOCCOCCOCCC(=O)NCCCC[C@H]3NC(=O)[C@H](Cc4cccc5ccccc45)NC(=O)[C@@H]4CCCN4C(=O)[C@@H](NC(C)=O)CSCCC(=O)N4CN5CN(C4)C(=O)CCSC[C@H](NC3=O)C(=O)N[C@@H](CCSC)C(=O)N[C@@H](CCCCNC(=N)N)C(=O)N[C@@H](CCC(=O)O)C(=O)N[C@@H](Cc3c[nH]c4ccccc34)C(=O)N[C@@H](CO)C(=O)N[C@@H]([C@@H](C)O)C(=O)N3CCC[C@H]3C(=O)N3C[C@H](O)C[C@H]3C(=O)N[C@@H](Cc3c[nH]c4ccccc34)C(=O)N[C@H](C(N)=O)CSCCC5=O)nn1)C(=O)N1CCC[C@H]1C(=O)N[C@@H](Cc1ccc(O)cc1)C(=O)N2 the Kd was 7.2 nM (Tumor necrosis factor receptor superfamily member 9; binding, SPR).
With O=C(O)C(F)(OC(F)(F)C(F)(F)C(F)(F)F)C(F)(F)F (stereo not drawn) the EC50 was 2100 nM (PPARA; reporter gene, agonist, luciferase).
COCCCN1CCN(c2ccccc2OC)CC1 has a Ki of 240 nM (ADRA1B; ligand displacement, radioligand).
CC(C)C[C@H](NC(=O)[C@H](Cc1ccccc1)NC(=O)[C@H](Cc1ccc(O)cc1)NC(=O)CNC(=O)[C@H](CCCCN)NC(=O)[C@H](CO)NC(=O)[C@H](CCC(N)=O)NC(=O)CNC(=O)[C@@H](NC(=O)[C@H](CO)NC(=O)[C@@H]1CCCN1C(=O)[C@H](CO)NC(=O)[C@H](CCC(N)=O)NC(=O)[C@H](Cc1ccc(O)cc1)NC(=O)[C@H](CCC(=O)O)NC(=O)[C@H](C)NC(=O)[C@H](CCCCN)NC(=O)[C@@H](N)Cc1ccccc1)C(C)C)C(=O)N[C@@H](Cc1ccccc1)C(=O)N[C@@H](CCCNC(=N)N)C(=O)N1CCC[C@H]1C(=O)N[C@@H](CCCNC(=N)N)C(=O)N[C@@H](CC(N)=O)C(N)=O gave an IC50 of 0.04 nM (Neuromedin-U receptor 2 (NMUR2, Homo sapiens, UniProt Q9GZQ4); ligand displacement, radioligand; cell membranes).
The EC50 of O=S(=O)(O)C(F)(F)C(F)(F)C(F)(F)C(F)(F)C(F)(F)C(F)(F)F is reported as 61000 nM (PPARA; reporter gene, agonist, luciferase).
The Kd of CCCC[C@@H]1NC(=O)[C@H](Cc2ccc(O)cc2)NC(=O)[C@@H]2CCCN2C(=O)[C@H](CC(=O)O)NC(=O)[C@H](C)NC(=O)[C@H](Cc2ccccc2)NC(=O)[C@@H]2CSCCC(=O)N3CN(CN(C3)C(=O)CCSC[C@H](NC(C)=O)C(=O)N[C@@H](CC(C)(C)C)C(=O)N3CCC[C@H]3C(=O)N[C@@H](CCC(=O)O)C(=O)N[C@H](CCCCNC(=O)CCc3cn(CCOCCOCCOCCOCCOCCC(=O)N[C@H]4CSCCC(=O)N5CN6CN(C5)C(=O)CCSC[C@H](NC(=O)[C@@H](CC(=O)O)NC(=O)[C@H](Cc5cccc7ccccc57)NC(=O)[C@@H]5CCCN5C4=O)C(=O)N[C@@H](CCSC)C(=O)N[C@@H](CCCCNC(=N)N)C(=O)N[C@@H](CC(=O)O)C(=O)N[C@@H](Cc4c[nH]c5ccccc45)C(=O)N[C@@H](CO)C(=O)N[C@@H]([C@@H](C)O)C(=O)N4CCC[C@H]4C(=O)N4C[C@H](O)C[C@H]4C(=O)N[C@@H](Cc4c[nH]c5ccccc45)C(=O)N[C@H](C(N)=O)CSCCC6=O)nn3)C(=O)N3CCC[C@H]3C(=O)N[C@@H](Cc3ccc(O)cc3)C(=O)N2)C(=O)CCSC[C@@H](C(N)=O)NC1=O is reported as 4.47 nM (Tumor necrosis factor receptor superfamily member 9; binding, SPR).
